Measurements as given in ChEMBL document CHEMBL1136762, “Methoxylation of desazadesferrithiocin analogues: enhanced iron clearing efficiency” (J Med Chem, 2003).

Key:
Monkey [1] = experiment: Iron clearing activity when administered 150 uM/kg orally to Cebus apella Primates (n = 4) [% stool/% urine = 70/30]; assay type: functional
[2] = Partition coefficient (logP); assay type: physicochemical; settings: octanol/water
Summary of the method: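 Shake-flask octanol–water distribution coefficient at pH 7.4 (50 mM TRIS), not corrected for ionization. Quadruplicate samples were shaken overnight with 1-octanol at 22–24 °C and the layers settled 1–2 h before separation. Quantified by UV spectrometry and expressed as the log of the fraction in the octanol layer.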

Monkey [3] = experiment: Iron clearing activity when administered 150 uM/kg orally to Cebus apella Primates (n = 4) [% stool/% urine = 81/19]; assay type: functional
Monkey [4] = experiment: Iron clearing activity when administered 150 uM/kg orally to Cebus apella Primates (n = 4) [% stool/% urine = 86/14]; assay type: functional

Row | Compound | logP [2] | Efficiency (Monkey [1]) [%] | Efficiency (Monkey [3]) [%] | Efficiency (Monkey [4]) [%]
1 | CC1(C)SC(c2ccc(O)cc2O)=N[C@H]1C(=O)O | -0.91 | 12.3 |  | 
2 | C[C@]1(C(=O)O)CSC(c2ccc(O)cc2O)=N1 [DEFERITRIN] | -1.05 |  |  | 13.4
3 | COc1ccc(C2=N[C@@](C)(C(=O)O)CS2)c(O)c1 | -0.7 | 24.4 |  | 

Continued, in another order:

Row | logP [2] | Compound | Efficiency (Monkey [1]) [%] | Efficiency (Monkey [3]) [%] | Efficiency (Monkey [4]) [%]
4 | -1.33 | O=C(O)[C@H]1CSC(c2ccc(O)cc2O)=N1 | 4.2 |  | 
5 | -0.89 | COc1ccc(C2=N[C@@H](C(=O)O)CS2)c(O)c1 |  | 16.2 | 
